# pIC50: −log10 of the molar value. Calls of active or inactive are those of the source. The rule behind the calls is not given here.
# Tests used:
# [1] = system: Cynomolgus monkey; assay: Upregulation of Tlr7 expression in cynomolgus monkey plasma at 3 mg/kg, po after 24 hrs by Fluidigm RT-qPCR analysis (reference value: 1.8); format: functional, Macaca fascicularis
# [2] = system: Cynomolgus monkey; assay: Anti-inflammatory activity in cynomolgus monkey plasma assessed as IL-10 levels at 3 mg/kg, po after 24 hrs by Luminex assay (reference value: 195 pg/ml); format: functional, Macaca fascicularis
# [3] = system: Cynomolgus monkey; assay: Toxicity in cynomolgus monkey assessed as change in body weight up to 30 mg/kg, po; format: organism-based, Macaca fascicularis; details: in vivo
# [4] = system: Cynomolgus monkey; assay: Proinflammatory activity in cynomolgus monkey plasma assessed as IL-6 levels at 30 mg/kg, po after 24 hrs by Luminex assay (reference value: 80 pg/ml); format: functional, Macaca fascicularis
# [5] = Cmax in C57BL/6J mouse liver at 1 mg/kg, po by LC-MS analysis; format: ADME, organism-based; parameters: dose 1 mg/kg, route oral
# Method in brief: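 Healthy C57BL/6 mice, groups of 15, given a single oral dose (0.3, 1, 3, 10 or 30 mg/kg) in 20% HP-β-CD. Blood drawn at 0.5 h. Three mice per group sacrificed at 0.5, 1, 2, 4 or 7 h, and compound in plasma and liver measured by LC−MS. Values rounded to whole numbers.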
# [6] = biological target: T1, TLR7 and TLR8 (Homo sapiens) (UniProt Q9NYK1+Q9NR97); assay: Agonist activity at TLR7/8 in human PBMCs co-cultured with primary human hepatocytes infected with HBV genotype C for 12 days assessed as increase in IL-10 levels up to 5 uM measured after 42 days
# [7] = system: Plasma; assay: Upregulation of IP-10 mRNA expression levels in C57BL/6J mouse plasma at 1 mg/kg, po by RT-qPCR analysis (reference value: 1); format: functional
# [8] = biological target: T1, TLR7 and TLR8 (Homo sapiens); assay: Agonist activity at TLR7/8 in human PBMCs co-cultured with primary human hepatocytes infected with HBV genotype C for 12 days assessed as increase in IL-1beta levels up to 5 uM measured after 42 days
# [9] = system: Cynomolgus monkey; assay: Induction of ISG response in cynomolgus monkey plasma assessed as upregulation of Oas1b mRNA expression at 1 mg/kg, po after 24 hrs by Fluidigm RT-qPCR analysis (reference value: 1); format: functional, Macaca fascicularis
# Method in brief: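 Cynomolgus monkeys, single oral doses of 1, 3, 9 and 30 mg/kg with a planned 2-week wash-out between doses. Systemic ISG (ISG15, Mx1, OAS1) mRNA was measured by Fluidigm RT-qPCR at 1, 2, 4, 8 and 24 h postdose.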
# [10] = system: Plasma; assay: Effect on cytokine profile in C57BL/6J mouse plasma assessed as IL-12p70 levels at 0.3 mg/kg, po by multiplex assay (reference value: 560 pg/ml); format: functional
# Method in brief: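 Single oral gavage in 20% HP-β-CD to healthy C57BL/6 mice, groups of 15 at 0.3, 1, 3, 10 or 30 mg/kg. Three mice per group sacrificed at 0.5, 1, 2, 4 or 7 h. Plasma and liver cytokines by multiplex, maximum level reported, rounded to nearest multiple of 5.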
# [11] = Stability in human hepatocytes assessed compound turnover at 1 uM after 60 mins; format: ADME, cell-based, Hepatocyte; details: read-out: Drug metabolism
# [12] = biological target: T1, TLR7 and TLR8 (Homo sapiens); assay: Agonist activity at TLR7/8 in human PBMCs assessed as reduction in extracellular viral load in human hepatocytes infected with HBV genotype C for 12 days followed by exposure to conditioned supernatant from up to 5 uM compound treated PBMCs measured after 42 days; format: cell-based
# [13] = system: Cynomolgus monkey; assay: Activation of monocytes in cynomolgus monkey plasma assessed as upregulation of MCP1 levels at 1 mg/kg, po after 24 hrs by Luminex assay (reference value: 385 pg/ml); format: functional, Macaca fascicularis
# [14] = biological target: T1, TLR7 and TLR8 (Homo sapiens); assay: Agonist activity at TLR7/8 in human PBMCs co-cultured with primary human hepatocytes infected with HBV genotype C for 12 days assessed as increase in IL-1Ra levels up to 5 uM measured after 42 days
# [15] = system: Liver; assay: Upregulation of IP-10 mRNA expression levels in C57BL/6J mouse liver at 1 mg/kg, po by RT-qPCR analysis (reference value: 1); format: functional
# [16] = system: Cynomolgus monkey; assay: Effect on cytokine profile in cynomolgus monkey plasma assessed as IL-12P70 levels at 9 mg/kg, po after 24 hrs by Luminex assay (reference value: 2.17 pg/ml); format: functional, Macaca fascicularis
# Method in brief: (§1)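 Healthy cynomolgus monkeys given single oral doses of 1, 3, 9 and 30 mg/kg, with a 2-week wash-out planned between doses. Systemic cytokine levels in plasma were sampled at 0.5, 1, 2, 4, 9 and 24 h postdose.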
# [17] = system: Cynomolgus monkey; assay: Proinflammatory activity in cynomolgus monkey plasma assessed as IL-6 levels at 9 mg/kg, po after 24 hrs by Luminex assay (reference value: 80 pg/ml); format: functional, Macaca fascicularis
# [18] = system: Cynomolgus monkey; assay: Proinflammatory activity in cynomolgus monkey plasma assessed as IL-8 levels at 30 mg/kg, po after 24 hrs by Luminex assay (reference value: 430 pg/ml); format: functional, Macaca fascicularis
# [19] = system: Liver; assay: Proinflammatory activity in C57BL/6J mouse liver assessed as IL-6 levels at 3 mg/kg, po by multiplex assay (reference value: 10 pg/g); format: functional
# [20] = system: Cynomolgus monkey; assay: Proinflammatory activity in cynomolgus monkey plasma assessed as TNFalpha levels at 30 mg/kg, po after 24 hrs by Luminex assay (reference value: 285 pg/ml); format: functional, Macaca fascicularis
# [21] = AUC in Sprague-Dawley rat at 10 mg/kg, po; format: ADME, organism-based; details: in vivo
# Method in brief: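 Male Sprague-Dawley rats were given 10 mg/kg orally as a solution. Compound was sampled from the portal vein, the systemic circulation and the liver.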
# [22] = biological target: Alpha-1A adrenergic receptor; assay: Inhibition of alpha-1A adrenergic receptor (unknown origin)
# [23] = system: Cynomolgus monkey; assay: Induction of IFNalpha levels in cynomolgus monkey plasma at 3 mg/kg, po after 24 hrs by ELISA; format: functional, Macaca fascicularis; method in brief: as §1
# [24] = AUC (0 to last) in C57BL/6J mouse liver at 10 mg/kg, po by LC-MS analysis; format: ADME, organism-based; details: in vivo
# Method in brief: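 Healthy C57BL/6 mice were dosed once by mouth at 0.3, 1, 3, 10 or 30 mg/kg in 20% HP-β-CD, in groups of 15 per dose. Three mice per group were sacrificed at 0.5, 1, 2, 4 or 7 h, and plasma and liver compound levels were measured by LC–MS. Values were rounded to whole numbers.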
# [25] = system: Plasma; assay: Proinflammatory activity in C57BL/6J mouse plasma assessed as IL-1beta levels at 10 mg/kg, po by multiplex assay (reference value: 60 pg/ml); format: functional
# [26] = system: Liver; assay: Proinflammatory activity in C57BL/6J mouse liver assessed as CXCL-1 levels at 3 mg/kg, po by multiplex assay (reference value: 25 pg/g); format: functional
# [27] = system: Cynomolgus monkey; assay: Effect on cytokine profile in cynomolgus monkey plasma assessed as IL-15 levels at 1 mg/kg, po after 24 hrs by Luminex assay (reference value: 20 pg/ml); format: functional, Macaca fascicularis; method in brief: as §1
# [28] = biological target: D(1A) dopamine receptor (Homo sapiens, UniProt P21728); assay: Inhibition of dopamine D1 receptor (unknown origin)
# D(1A) dopamine receptor, sequence (P21728 whole entry): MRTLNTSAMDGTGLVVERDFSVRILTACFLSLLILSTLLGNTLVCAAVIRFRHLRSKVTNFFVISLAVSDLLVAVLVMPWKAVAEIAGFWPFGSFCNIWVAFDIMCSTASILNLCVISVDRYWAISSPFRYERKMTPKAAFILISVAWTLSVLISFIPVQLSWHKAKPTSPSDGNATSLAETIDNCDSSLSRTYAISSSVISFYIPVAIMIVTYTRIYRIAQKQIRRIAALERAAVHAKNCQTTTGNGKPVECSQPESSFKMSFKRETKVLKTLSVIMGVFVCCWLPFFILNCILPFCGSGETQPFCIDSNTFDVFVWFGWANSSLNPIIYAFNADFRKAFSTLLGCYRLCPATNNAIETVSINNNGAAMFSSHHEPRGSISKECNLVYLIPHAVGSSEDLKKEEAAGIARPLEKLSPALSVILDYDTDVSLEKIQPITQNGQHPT
# T1 sequence (Q9NR97 whole entry, looked up): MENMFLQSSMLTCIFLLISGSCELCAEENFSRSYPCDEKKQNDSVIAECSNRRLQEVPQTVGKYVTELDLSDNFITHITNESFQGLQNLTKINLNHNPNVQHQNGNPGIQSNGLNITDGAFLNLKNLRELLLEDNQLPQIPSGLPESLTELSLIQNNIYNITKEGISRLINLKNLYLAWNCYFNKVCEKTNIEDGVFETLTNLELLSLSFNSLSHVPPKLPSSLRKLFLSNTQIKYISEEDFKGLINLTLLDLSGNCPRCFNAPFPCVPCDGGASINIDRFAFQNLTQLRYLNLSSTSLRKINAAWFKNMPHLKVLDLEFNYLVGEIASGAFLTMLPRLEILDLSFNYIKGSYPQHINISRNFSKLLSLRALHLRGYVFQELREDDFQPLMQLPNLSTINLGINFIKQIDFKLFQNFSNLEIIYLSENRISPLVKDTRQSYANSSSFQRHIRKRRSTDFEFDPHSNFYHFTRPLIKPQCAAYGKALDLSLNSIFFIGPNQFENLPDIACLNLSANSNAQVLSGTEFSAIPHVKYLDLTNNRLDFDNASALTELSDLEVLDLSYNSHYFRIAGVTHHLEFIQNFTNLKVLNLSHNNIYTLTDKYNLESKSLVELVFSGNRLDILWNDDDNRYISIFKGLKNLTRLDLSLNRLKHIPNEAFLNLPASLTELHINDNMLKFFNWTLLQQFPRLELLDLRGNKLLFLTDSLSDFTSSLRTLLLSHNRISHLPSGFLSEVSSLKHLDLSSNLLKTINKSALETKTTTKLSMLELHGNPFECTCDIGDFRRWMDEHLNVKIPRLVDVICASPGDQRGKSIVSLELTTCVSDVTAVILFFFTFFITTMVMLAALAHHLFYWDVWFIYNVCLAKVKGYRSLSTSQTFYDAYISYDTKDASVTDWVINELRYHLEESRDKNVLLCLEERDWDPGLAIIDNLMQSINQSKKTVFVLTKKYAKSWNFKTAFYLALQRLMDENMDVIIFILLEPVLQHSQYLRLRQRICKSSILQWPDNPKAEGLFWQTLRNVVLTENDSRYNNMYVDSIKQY
# T1 sequence (Q9NYK1 whole entry, looked up): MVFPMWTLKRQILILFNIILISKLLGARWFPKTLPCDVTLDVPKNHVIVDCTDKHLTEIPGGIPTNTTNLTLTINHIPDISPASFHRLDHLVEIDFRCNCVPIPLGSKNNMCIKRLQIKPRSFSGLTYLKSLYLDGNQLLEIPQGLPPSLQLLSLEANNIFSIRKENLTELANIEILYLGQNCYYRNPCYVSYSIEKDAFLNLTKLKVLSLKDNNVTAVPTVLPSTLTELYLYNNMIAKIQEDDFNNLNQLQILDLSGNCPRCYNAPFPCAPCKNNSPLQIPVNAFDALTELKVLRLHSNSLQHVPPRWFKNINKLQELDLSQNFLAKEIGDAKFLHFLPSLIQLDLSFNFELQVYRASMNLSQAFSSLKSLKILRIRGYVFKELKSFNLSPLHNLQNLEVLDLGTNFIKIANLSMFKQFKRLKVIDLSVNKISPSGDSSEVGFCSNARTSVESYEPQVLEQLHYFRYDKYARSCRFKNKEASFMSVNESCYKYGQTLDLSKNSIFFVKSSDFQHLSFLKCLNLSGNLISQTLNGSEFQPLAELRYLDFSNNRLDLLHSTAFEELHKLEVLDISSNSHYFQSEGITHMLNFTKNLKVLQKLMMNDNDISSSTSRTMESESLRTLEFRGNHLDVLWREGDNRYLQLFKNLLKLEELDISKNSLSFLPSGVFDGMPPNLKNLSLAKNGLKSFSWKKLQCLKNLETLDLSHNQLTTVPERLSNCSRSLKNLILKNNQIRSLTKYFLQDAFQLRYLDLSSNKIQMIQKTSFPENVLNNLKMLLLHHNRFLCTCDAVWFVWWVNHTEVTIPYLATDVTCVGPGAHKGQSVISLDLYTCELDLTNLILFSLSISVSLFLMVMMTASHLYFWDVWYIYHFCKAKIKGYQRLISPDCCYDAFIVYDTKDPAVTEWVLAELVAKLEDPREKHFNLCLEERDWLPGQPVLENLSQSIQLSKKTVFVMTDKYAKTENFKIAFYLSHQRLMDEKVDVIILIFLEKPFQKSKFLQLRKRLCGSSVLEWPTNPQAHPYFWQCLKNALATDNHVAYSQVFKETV
compound,measurement,setting,value
CCC[C@@H](CCO)Nc1nc(N)nc2c(F)cccc12,fold change (FC),[1],5.1
same,Activity,[2],1615 pg/mL
same,Activity,[3],Non-Toxic
same,Activity,[4],5285 pg/mL
same,Cmax,[5],188 ng/g
same,Activity,[6],Active
same,fold change (FC),[7],845
same,Activity,[8],Active
same,fold change (FC),[9],180
same,Activity,[10],470 pg/mL
same,"metabolised at 1 h, 1 µM",[11],35%
same,Activity,[12],Active
same,Activity,[13],2820 pg/mL
same,Activity,[14],Active
same,fold change (FC),[15],775
same,Activity,[16],3.8 pg/mL
same,Activity,[17],2265 pg/mL
same,Activity,[18],1840 pg/mL
same,Activity,[19],3225 pg/g
same,Activity,[20],2990 pg/mL
same,AUC,[21],0.049 µg·h/mL
same,pIC50,[22],< 5.00
same,Activity,[23],>51200 pg/mL
same,AUClast,[24],2315 ng·h/g
same,Activity,[25],55 pg/mL
same,Activity,[26],35575 pg/g
same,Activity,[27],20 pg/mL
same,pIC50,[28],< 5.00

# — ChEMBL document CHEMBL4130635, “2,4-Diaminoquinazolines as Dual Toll-like Receptor (TLR) 7/8 Modulators for the Treatment of Hepatitis B Virus” (J Med Chem, 2018)
